Experimental data gathered from unrelated publications.
Each line is one published result; the experiments were not run side by side. pEC50, pIC50: −log10 of the molar value.
Observed: cell growth or viability

| SMILES | cell line | assay | conditions | endpoint | value |
| --- | --- | --- | --- | --- | --- |
| CCCn1cnc2ccc(-c3ccc(N4CCCCC4=O)nc3)cc2c1=O | NCI-H1975 | CCK-8 | 72 h | pIC50 | < 5.00 |
| O=C(Nc1cccc(F)c1)Nc1nc2cc(-c3ccc4ncn(CCN5CCOCC5)c(=O)c4c3)ccc2s1 | NCI-H1975 | MTT | 72 h | pIC50 | < 4.70 |
| CCCCCCCCCCCCCCCCCCOc1ccc(CC(=O)OCCC[N+](C)(C)C)cc1 | NCI-H322M | SRB | 10 µM | inhibition | 9.97% |
| NCCC(=O)Nc1ccccc1/N=c1\cc(-c2ccc3nc(N)oc3c2)oc2ccc(F)cc12 | NCI-H1975 | CCK-8 | 1 µM | inhibition | 63.7% |
| CCCCCCCCCCCCCCCCCCOc1ccc(CC(=O)OCC[N+](CC)(CC)CC)cc1 | NCI-H322M | SRB | 10 µM | inhibition | 13.3% |
| COc1cccc(NC(=O)Nc2nc3cc(-c4ccc5ncn(CC(=O)N6CCOCC6)c(=O)c5c4)ccc3s2)c1 | NCI-H1975 | MTT | 72 h | pIC50 | < 4.70 |
| CNCCC(=O)Nc1ccccc1/N=c1\cc(-c2ccc3nc(N)oc3c2)oc2ccccc12 | NCI-H1975 | CCK-8 | 1 µM | inhibition | 43% |
| CCCn1cnc2ccc(-c3ccc(NC(=O)CC)nc3)cc2c1=O | NCI-H1975 | CCK-8 | 72 h | pIC50 | 5.97 |
| O=C(Nc1cccc(C(F)(F)F)c1)Nc1nc2cc(-c3ccc4ncn(CCN5CCOCC5)c(=O)c4c3)ccc2s1 | NCI-H1975 | MTT | 72 h | pIC50 | 5.83 |
| CCCCCCCCCCCCCCCCCCOc1ccccc1CC(=O)OCC[N+]1(C)CCCCC1 | NCI-H322M | SRB | 10 µM | inhibition | 15.4% |
| C[C@H](N)C(=O)Nc1ccccc1/N=c1\cc(-c2ccc3c(c2)OCO3)oc2ccccc12 | NCI-H1975 | CCK-8 | 1 µM | inhibition | 1.32% |
| CCCCCCCCCCCCCCCCCCOc1ccc(CC(=O)OCC[N+]2(C)CCCCC2)cc1 | NCI-H322M | SRB | 10 µM | inhibition | 3.63% |
| Cc1nc(Nc2ncc(C(=O)Nc3c(C)cccc3Cl)s2)cc(N2CC[C@H](O)C2)n1 | KARPAS-422 | ATP luminescence | 10 µM, 72 h | inhibition | 91% |
| CCCCCCCCCCCCCCCCCCOc1cccc(CC(=O)OCC[N+]2(C)CCOCC2)c1 | NCI-H322M | SRB | 10 µM | inhibition | 1.47% |
| COc1ccc(NC(=O)Nc2nc3cc(-c4ccc5ncn(Cc6ccccc6)c(=O)c5c4)ccc3s2)cc1 | NCI-H1975 | MTT | 72 h | pIC50 | < 4.70 |
| O=C(Nc1ccc(-c2ccc3ncn(Cc4ccccc4)c(=O)c3c2)cn1)c1ccco1 | NCI-H1975 | CCK-8 | 72 h | pIC50 | < 5.00 |
| COc1cccc2c1C(=O)c1c(O)c3c(c(O)c1C2=O)C[C@@](O)(C(=O)CO)C[C@@H]3O[C@H]1C[C@H](N)[C@H](O)[C@H](C)O1 | NCI-H1975 | MTT | 72 h | pIC50 | 7.17 |

| SMILES | cell line | assay | conditions | endpoint | value |
| --- | --- | --- | --- | --- | --- |
| Oc1cccc(-c2nc(N3CCOCC3)c3oc4ncccc4c3n2)c1 | NCI-H1975 | CCK-8 | 1 µM | inhibition | 38% |
| C[C@H](Nc1ccc2c(c1)OCCn1cc(N3C(=O)OC[C@H]3C(F)F)nc1-2)C(N)=O | KPL4 | ATP luminescence | 5 days | pEC50 | 7.13 |
| CCCCC(=O)Nc1ccc(-c2ccc3ncn(CCF)c(=O)c3c2)cn1 | NCI-H1975 | CCK-8 | 72 h | pIC50 | 6.72 |
| Cc1nc(NC(=O)N2CCC[C@H]2C(N)=O)sc1-c1ccnc(C(C)(C)C(F)(F)F)c1 | KPL4 | ATP luminescence | 5 days | pEC50 | 5.92 |
| CCCCn1cnc2ccc(-c3ccc(NC(=O)Nc4ccc(F)cc4)nc3)cc2c1=O | NCI-H1975 | CCK-8 | 72 h | pIC50 | 5.85 |
| CCCCCCCCCCCCCCCCCCOc1ccccc1CC(=O)OCC[N+](CC)(CC)CC | NCI-H322M | SRB | 10 µM | inhibition | 29.4% |
| CC(=O)Nc1nc2cc(-c3ccc4ncn(Cc5ccccc5)c(=O)c4c3)ccc2s1 | NCI-H1975 | MTT | 72 h | pIC50 | < 4.70 |
| CCCCn1cnc2ccc(-c3ccc(NC(=O)Nc4ccccc4)nc3)cc2c1=O | NCI-H1975 | CCK-8 | 72 h | pIC50 | 5.61 |
| CCCCCCCCCCCCCCCCCCOc1ccccc1CC(=O)OCC[N+]1(C)CCCC1 | NCI-H322M | SRB | 10 µM | inhibition | 31.9% |
| COc1ccc2/c(=N/c3ccccc3NC(=O)CN)cc(-c3ccc4c(c3)OCCO4)oc2c1 | NCI-H1975 | CCK-8 | 1 µM | inhibition | 8.23% |
| O=C(Nc1ccc(Br)cc1)Nc1nc2cc(-c3ccc4ncn(Cc5ccccc5)c(=O)c4c3)ccc2s1 | NCI-H1975 | MTT | 72 h | pIC50 | < 4.70 |
| C[C@H](N)C(=O)Nc1ccccc1/N=c1\cc(-c2ccc3c(c2)OCCO3)oc2cc(F)ccc12 | NCI-H1975 | CCK-8 | 1 µM | inhibition | -0.65% |
| CC(C)CCn1cnc2ccc(-c3ccc4sc(NC(=O)Nc5ccc(F)cc5)nc4c3)cc2c1=O | NCI-H1975 | MTT | 72 h | pIC50 | 6.02 |
| CCCCC(=O)Nc1ccc(-c2ccc3ncn(CC#N)c(=O)c3c2)cn1 | NCI-H1975 | CCK-8 | 72 h | pIC50 | < 5.00 |
| NCCC(=O)Nc1ccccc1/N=c1\cc(-c2ccc3nc(N)oc3c2)oc2ccc(O)cc12 | NCI-H1975 | CCK-8 | 1 µM | inhibition | 7.56% |
| CCCCC(=O)Nc1ccc(-c2ccc3ncn(CCCC)c(=O)c3c2)cn1 | NCI-H1975 | CCK-8 | 72 h | pIC50 | 6.51 |
| CC(C)(C)[C@H](N)C(=O)Nc1ccccc1/N=c1\cc(-c2ccc3c(c2)OCO3)oc2ccccc12 | NCI-H1975 | CCK-8 | 1 µM | inhibition | 3.21% |
